We go through nine compounds from ChEMBL document CHEMBL3352767, “Antibacterial ilicicolinic acids C and D and ilicicolinal from Neonectria discophora SNB-CN63 isolated from a termite nest” (J Nat Prod, 2015).

≈ marks a conversion by molar mass, not a printed value.

Data set [1] in a line: Selectivity index, ratio of IC50 for human MRC5 cells to IC50 for Staphylococcus aureus ATCC 29213.
For the next data set, the system named is Aspergillus fumigatus. Put plainly: Antimicrobial activity against Aspergillus fumigatus SNB-AF1 after 24 hrs. To be noted: SNB-AF1, 24 h.
The nature of data set [2]: Selectivity index, ratio of IC50 for human MRC5 cells to IC50 for Aspergillus […] SNB-AF1.
The test system of another data set is Escherichia coli. Put plainly: Antimicrobial activity against Escherichia coli ATCC 25922 after 24 hrs. Type of data set: functional.
Data set [3] is described as follows: Selectivity index, ratio of IC50 for human MRC5 cells to IC50 for Trichophyton rubrum SNB-TR1.
The test system of another data set is KB. Nature of the data set: Cytotoxicity activity against human KB cells. The format is functional, cell-based. In a few lines:
(§1)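 IC50 in μM against KB (nasopharyngeal epidermoid carcinoma) and MRC5 (normal fetal lung) cells, with taxotere as the positive control.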

The subject of another data set is MRC5. Nature of the data set: Cytotoxicity activity against human MRC5 cells. Type of data set: cell-based. Summed up: as §1
A short description of data set [4]: Cytotoxicity activity against human MDA435 cells. The note with it: MDA-MB-435.
For the next data set, the system named is Trichophyton rubrum. Put plainly: Antimicrobial activity against Trichophyton rubrum SNB-TR1 after 5 days. The format is functional. The note with it: SNB-TR1, 120 h. Summed up:
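MIC against the dermatophyte T. rubrum, with itraconazole as the reference drug.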

Data set [5] can be described thus: Selectivity index, ratio of IC50 for human MRC5 cells to IC50 for Escherichia coli ATCC 25922.
Data set [6] can be described thus: Selectivity index, ratio of IC50 for human MRC5 cells to IC50 for Candida parapsilosis ATCC 22019.
The next data set relates to Staphylococcus aureus. Nature of the data set: Antimicrobial activity against Staphylococcus aureus ATCC 29213 after 24 hrs. The format is functional. The note with it: ATCC 29213, 24 h.
The next data set deals with Candida albicans. Put plainly: Antimicrobial activity against Candida albicans ATCC 10231 after 24 hrs. To be noted: ATCC 10231, 24 h.
Another data set deals with Candida parapsilosis. Nature of the data set: Antimicrobial activity against Candida parapsilosis ATCC 22019 after 24 hrs. To be noted: Lodderomyces parapsilosis, ATCC 22019, 24 h.
Data set [7] can be described thus: Selectivity index, ratio of IC50 for human MRC5 cells to IC50 for Candida albicans ATCC 10231.

What is called MIC is the least concentration at which growth counts as inhibited. A high value points to a need for much substance. A word on the IC50: it is the midpoint of a concentration-inhibition curve. Read a high IC50 as a need for much substance.

As to `C/C(=C\Cc1c(O)c(Cl)c(C)c(C(=O)O)c1O)CC/C=C(\C)CCCC(C)(C)O`, the selectivity ratio in data set [1] turned out to be 0.8; in data set [5] it was 3.3; in [6], 1.6; in data set [7], 1.6. The MIC turned out to be 128 µg/mL (≈ 301 µM) in the data set on Aspergillus fumigatus; 8 µg/mL (≈ 18.8 µM) with Escherichia coli (ATCC 25922, 24 h); 32 µg/mL (≈ 75.3 µM) against Trichophyton rubrum; 32 µg/mL (≈ 75.3 µM) in the data set on Staphylococcus aureus; 16 µg/mL (≈ 37.7 µM) in the data set on Candida albicans; 16 µg/mL (≈ 37.7 µM) with Candida parapsilosis. For the same compound, the entries for the “Selectivity Index” value in [2] and in data set [3] were 0.2 and 0.8, respectively. The IC50 in the data set on KB was 47.3 µM; in the data set on MRC5, 62.1 µM; in [4], 42.4 µM.

As to `CC(C)=CCCC(C)(O)CCC/C(C)=C/Cc1c(O)c(Cl)c(C)c(C(=O)O)c1O` (configuration not stated), the selectivity ratio in data set [1] was found to be 0.2; in data set [5] it was 0.7; in [6], 0.2; in data set [7], 0.2. In addition, the MIC was found to be 32 µg/mL (≈ 75.3 µM) in the data set with Aspergillus fumigatus; 8 µg/mL (≈ 18.8 µM) in the data set with Escherichia coli (ATCC 25922, 24 h); 4 µg/mL (≈ 9.41 µM) in the data set on Trichophyton rubrum; 32 µg/mL (≈ 75.3 µM) with Staphylococcus aureus; 32 µg/mL (≈ 75.3 µM) with Candida albicans; 32 µg/mL (≈ 75.3 µM) against Candida parapsilosis. For the same compound, the “Selectivity Index” value stood at 0.2 in [2] and 1.5 in data set [3]. In addition, the IC50 in the data set with KB was found to be 28.4 µM; in the data set with MRC5 it was 13.7 µM; in data set [4], 4.9 µM.

In the case of `CC(C)=CCC/C(C)=C/CCC(C)(O)C1Cc2c(O)c(C=O)c(C)c(Cl)c2O1` (configuration not stated), the MIC in the data set on Aspergillus fumigatus is > 128 µg/mL; against Escherichia coli (ATCC 25922, 24 h) it was 64 µg/mL (≈ 157 µM); against Trichophyton rubrum, 128 µg/mL (≈ 315 µM); against Staphylococcus aureus, 128 µg/mL (≈ 315 µM); against Candida albicans, 128 µg/mL (≈ 315 µM); against Candida parapsilosis it was 128 µg/mL (≈ 315 µM). In addition, the IC50 was found to be 16.5 µM in the data set on KB, 15.1 µM in the data set on MRC5 and 16.4 µM in data set [4].

`Cc1onc(-c2ccccc2)c1C(=O)N[C@@H]1C(=O)N2[C@@H]1SC(C)(C)[C@@H]2C(=O)O` [OXACILLIN] displayed an MIC in the data set with Staphylococcus aureus of 0.5 µg/mL (≈ 1.25 µM).

In the case of `CC(=O)O[C@@]12CO[C@@H]1C[C@H](O)[C@@]1(C)C(=O)[C@H](O)C3=C(C)[C@@H](OC(=O)[C@H](O)[C@@H](NC(=O)OC(C)(C)C)c4ccccc4)C[C@@](O)([C@@H](OC(=O)c4ccccc4)[C@H]21)C3(C)C` [DOCETAXEL], the 50% inhibitory concentration (IC50) with KB amounted to 0.0002 µM; with MRC5, 0.0005 µM.

Compound GENTAMICIN returned an MIC with Escherichia coli of 8 µg/mL.

In the case of `OC(Cn1cncn1)(Cn1cncn1)c1ccc(F)cc1F` [FLUCONAZOLE], the MIC against Candida albicans and against Candida parapsilosis was 4 µg/mL (≈ 13.1 µM) throughout.

Consider `CC(C)=CCC/C(C)=C/CC/C(C)=C/Cc1c(O)c(Cl)c(C)c(C(=O)O)c1O`, for which the selectivity ratio turned out to be 2 in data set [1], 8 in data set [5], 0.5 in [6] and 0.5 in data set [7]. Besides, the MIC in the data set with Aspergillus fumigatus turned out to be 64 µg/mL (≈ 157 µM); with Escherichia coli (ATCC 25922, 24 h), 1 µg/mL (≈ 2.46 µM); against Trichophyton rubrum it was 8 µg/mL (≈ 19.7 µM); in the data set with Staphylococcus aureus, 4 µg/mL (≈ 9.83 µM); with Candida albicans it was 16 µg/mL (≈ 39.3 µM); against Candida parapsilosis it was 16 µg/mL (≈ 39.3 µM). For the same compound, the “Selectivity Index” value came out at 0.1 in data set [2] and 1 in data set [3]. Further, the IC50 with KB came to 36.6 µM; in the data set with MRC5, 19.7 µM; in data set [4], 15.1 µM.

In the case of `CCC(C)n1ncn(-c2ccc(N3CCN(c4ccc(OCC5COC(Cn6cncn6)(c6ccc(Cl)cc6Cl)O5)cc4)CC3)cc2)c1=O` (configuration not stated) [ITRACONAZOLE], the MIC was 0.5 µg/mL (≈ 0.709 µM) against Aspergillus fumigatus and 0.03 µg/mL (≈ 0.0425 µM) with Trichophyton rubrum.
